# High-throughput results: PubChem BioAssay, several laboratories
# Only a selection was taken, and hits are over-represented in it overall.
# HUVEC inhibit = inhibitors of human endothelial cell proliferation; HUVEC proliferation, CellTiter-Glo luminescence, 72 h; stronger effect = lower value; viability, % at 10 µM (by protocol); 86,000 tested, 1.1% active;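 active means viability at or below 30%; inactive means viability above 30%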;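 further: 100% = median luminescence of DMSO-only cell control wells on each plate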
# Candida biofilm = kills Candida albicans biofilms; 85,000 tested, 0.14% active; inhibition, % at 6 µM; C. albicans biofilm + clotrimazole, Alamar Blue;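 active means inhibition above 20%; inactive means inhibition below 20%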;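 further: preformed 24 hr biofilms exposed to compound for 48 hr; 0% = biofilm without compound and 100% = blank killed by clotrimazole plus chlorhexidine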
# H69AR growth 86K = blocks growth of human H69AR lung tumor cells. H69AR lung tumor viability, ATP luminescence, 72 h; stronger effect = lower value. viability, % at 10 µM. 85,000 tested, 6% active. AID 598;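 active means viability at or below 40%; inactive means viability above 40%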;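 further: multidrug resistant small cell line overexpressing MRP-1 efflux transporter; 100% = mean luminescence of untreated control wells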
# bCat KO growth = beta-catenin-lacking colon tumor cell growth suppression | 140,000 tested, 1.5% active | viability, % at 10 µM | HCT116 beta-catenin knockout viability, CellTiter-Glo, 60 h; stronger effect = lower value;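 active means viability at or under a set limit, the compound median less 4 SD, cut at about 6% in these data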;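 further: 0% = Hyamine 1622 control at 20 µM and 100% = untreated cell control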
# PTEN del growth = growth suppressors of cells with PTEN tumor suppressor deletion | AID 827 | HCT116 PTEN-null viability, CellTiter-Glo, 60 h; stronger effect = lower value | viability, % at 10 µM | 140,000 tested, 1.2% active;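 active means viability at or below a set limit, 4 SD under the median of all tested compounds, cut at about 3.7% in these data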;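 further: PTEN knockout HCT116 line with beta catenin targeted HCT116 as companion control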
# Fibroblast inh = blocks proliferation of human lung fibroblasts; 85,000 tested, 1.1% active; viability, % at 10 µM; LL 47 human lung fibroblast viability, ATP luminescence; stronger effect = lower value; AID 719;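 active means viability at or below 50% in the single dose screen; inactive means viability above 50%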;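 further: compound exposure lasted 72 h before the ATP readout; 100% = median luminescence of untreated cell-only wells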
#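 Times – overnight cell rest, 72 h compound treatment at 37 °C · Test system – human lung fibroblast line LL 47, low passage · Amount – 1,150 cells in each well · Controls – cell-only wells, no compound · Doses – 0.1% DMSO in all compound wells · Measured by – CellTiter-Glo luminescence · Buffer or medium – IMEM plus 15% FBS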
# * = called active by the depositor; / = not tested or not shown.
SMILES,HUVEC inhibit,Candida biofilm,H69AR growth 86K,bCat KO growth,PTEN del growth,Fibroblast inh
COc1cc(/C=C/c2ccc3cccc(OC)c3n2)c(OC(C)=O)c([N+](=O)[O-])c1,15*,4,6.1*,67,65,94
Cc1cc(C)c2nc(SC(C)C#N)cc(C)c2c1 (stereo not given),93,2,31*,78,64,96
Cc1ccc2c(CC(=O)Nc3nc(C)cs3)coc2c1,95,3,92,84,71,96
O=C(Cn1ncc(Cl)c(Cl)c1=O)N1CCN(S(=O)(=O)c2ccc3ccccc3c2)CC1,/,/,/,1.1*,1.1*,/
CCc1ccc(/C=N/n2c(C)cc(C)c(C#N)c2=O)cc1,/,/,/,85,97,/
COc1ccc(NC(=S)NCc2ccco2)c(OC)c1,114,-3,99,93,/,99
Cc1ccc(NC(=O)CSc2nc3ccccc3c(=O)n2CCCC(=O)N2CCCC2)cc1,61,9,15*,36,39,77
O=C(c1cccc2ccccc12)n1nnc2ccccc21,66,-4,6.5*,/,/,99
COc1cccc([C@@H]2Oc3ccc(OC)cc3C(=O)[C@H]2O)c1,/,/,/,5.3*,9,/
CCN(CC)Cc1c(O)ccc2c([N+](=O)[O-])c(C)n(-c3ccc(OC)cc3)c12,64,5,39*,79,83,93
CN1CCN(c2ccccc2NC(=O)COc2ccccc2)CC1,88,6,68,100,87,93
CCCCOC(=O)Cn1c2ccc(OC)cc2c2nc3ccccc3nc21,68,8,28*,4.8*,3.1*,71
CC1=C(C(=O)Nc2ccccc2)C(c2cccc([N+](=O)[O-])c2)Nc2nc3ccccc3n21 (stereo not given),91,7,35*,70,70,96
Cc1ccc(CNC(=O)c2oc3ccc(S(=O)(=O)N4CCOCC4)cc3c2C)cc1,85,2,31*,81,74,97
COc1ccc(-c2nc3oc4cc(OC)ccc4c(=O)c3c(=O)n2Cc2ccco2)cc1,102,9,3.8*,87,80,100
CCOC(=O)c1c(-c2ccccc2)oc2ccc(O)c(CN(C)C)c12,55,5,10*,37,39,73
CCSc1nc(-c2cccs2)nc2c1c(=O)n(C)c(=O)n2C,93,-8,51,/,/,87
Cc1cc(N/N=C/c2c(O)ccc3ccccc23)nc(-c2ccccc2O)n1,/,/,/,2.9*,4,/
COc1ccc2[nH]c(=O)c(CN(CCCN(C)C)C(=O)Nc3ccc(F)cc3)cc2c1,105,-3,71,44,53,94
COc1ccc(-n2c(N)c(-c3nc4ccccc4n3C)sc2=S)cc1,/,/,/,64,63,/
O=C(Nc1ccccc1Cl)NC1(C(=O)N2CCCC2)CCCCC1,94,4,81,0.7*,0.8*,107
CCOC(=O)c1sc(NC(=O)CSc2nnnn2-c2ccccc2)nc1C,82,5,72,99,101,99
Cc1cccc2sc(NNC(=O)C3COc4ccccc4O3)nc12 (stereo not given),/,/,/,1.2*,0.5*,/
Cc1cccc(NC(=S)NC(=O)/C=C/c2ccco2)n1,82,6,33*,85,88,90
O=C(NCCc1ccccc1)C1CCN(S(=O)(=O)N2CCCC2)CC1,97,-4,97,94,101,100
SMILES,HUVEC inhibit,Candida biofilm,H69AR growth 86K,bCat KO growth,PTEN del growth,Fibroblast inh
Cc1cc(N2CCCCC2)nc(NCc2ccccc2)n1,40,7,16*,6.0*,8,67
CCCCn1c(CNC(=O)CCC)nc2ccccc21,102,8,103,90,84,107
Cn1nc([N+](=O)[O-])nc1Sc1ccc(Cl)cc1,/,/,/,84,78,/
c1cncc(CNc2ccc3c(c2)OCO3)c1,94,10,80,80,75,94
COc1ccc(CNC(=O)C2CC(c3ccc(OC)cc3)=NO2)cc1 (stereo not given),75,7,92,116,87,90
O=C(Cc1ccc(F)cc1)N/N=C/c1ccncc1,/,/,/,99,95,/
CCCc1c(O)nc(SCCN(CC)CC)n(C(=O)c2ccccc2)c1=O,89,6,93,100,100,99
O=C(CSc1n[nH]c(-c2ccc(S(=O)(=O)N3CCCCC3)cc2)n1)Nc1nccs1,80,-2,65,96,99,95
